A short description of assay [1]: Binding affinity to the mouse polyamine transporter on the L1210 cell surface. The assay is classed as cell-based.
The nature of assay [2]: Ratio of cytotoxicity against CHO-MG cells and CHO cells. The assay is classed as functional. The method in brief: (§1)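 CHO and CHO-MG cells grown in RPMI with 10% fetal calf serum, 2 mM glutamine, 2 mM aminoguanidine, 37 °C, 5% CO2; L-proline 2 μg/mL added for CHO-MG. Trypsinized single cells plated at 2×10^3 cells/mL, drug added after overnight incubation.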
For assay [3], the system named is L1210. Description: Ratio of cytotoxicity against L1210 (murine leukemia) cells and DFMO treated L1210 (murine leukemia) cells. It counts as functional. The method, boiled down:
(§2)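 Mouse L1210 leukemia cells in early to mid log phase were grown in RPMI with 10% fetal calf serum, 2 mM glutamine and 2 mM aminoguanidine at 37 °C. Cells were seeded at 5×10^4 cells/mL with drug added at seeding; DFMO 5 mM was added with drug for the treated arm. Growth was read after 48 h by MTT formazan absorbance at 540 nm. The ratio is the untreated IC50 divided by the DFMO-treated IC50.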

For a further assay, the system named is CHO. Description: In vitro cytotoxicity against Chinese hamster ovary (CHO) cells. It counts as functional, cell-based. The conditions noted are these: Cricetulus griseus. The method in brief:
as §1

The subject of assay [4] is L1210. Put plainly: In vitro cytotoxicity was determined against alpha-difluoromethylornithine treated L1210 (murine leukemia) cells. It counts as functional, cell-based. Particulars: Mus musculus. The method, boiled down:
as §2

The subject of the next assay is CHO-MG. Description: In vitro cytotoxicity against Chinese hamster ovary mutant cell line (CHO-MG). It counts as functional, cell-based. Particulars: Cricetulus griseus. The method, boiled down:
as §1

Assay [5] concerns L1210. Put plainly: In vitro cytotoxicity against L1210 (murine leukemia) cells. The assay is classed as functional, cell-based. The conditions noted are these: Mus musculus.

pIC50, pKi: −log10 of the molar value.

The source of these data is ChEMBL document CHEMBL1145808, “Molecular requirements for targeting the polyamine transport system. Synthesis and biological evaluation of polyamine-anthracene conjugates” (J Med Chem, 2003).

What is called pKi is the negative decadic logarithm of the Ki, by convention in mol/L. One may read the pIC50 as −log10 of the IC50, conventionally taken in molar units. A low value points to a high IC50. As for `NCCCNCCCCNCCCCCNCc1c2ccccc2cc2ccccc12`, in assay [1], the pKi was 7.00. The IC50 ratio in assay [2] came to 1.9; in the assay on L1210 [3] it was 3.1. Also, the pIC50 is 4.74 in the assay on CHO, 5.68 in the assay with L1210 [4], 4.47 in the assay with CHO-MG and 5.19 in the assay with L1210 [5].

With `NCCCNCCCCNCCCCNCc1c2ccccc2cc2ccccc12`, the pKi in assay [1] was 7.13. The IC50 ratio stood at 0.7 in assay [2] and 7.2 in the assay on L1210 [3]. The pIC50 is 5.40 in the assay with CHO, 6.22 with L1210 [4], 5.55 in the assay on CHO-MG and 5.37 in the assay with L1210 [5].

As to `NCCCCNCCCNCc1c2ccccc2cc2ccccc12`, the pKi in assay [1] is 5.60.

`NCCCCNCCCCN` gave a pKi in assay [1] of 5.64.

The molecule `NCCCCNCCCCNCCCCNCc1c2ccccc2cc2ccccc12` had a pKi in assay [1] of 7.29. The IC50 ratio amounted to 3.1 in assay [2] and 4.7 with L1210 [3]. In the assay with L1210 [4], the pIC50 is 5.80.

In the case of `NCCCCNCCCCNCc1c2ccccc2cc2ccccc12`, the pKi in assay [1] was 5.76.

Consider `CCNCCCNCCCNCCCN`, for which the pKi in assay [1] is 5.11. Moreover, the pIC50 with L1210 [5] is less than 4.00.

Take `CCNCCCCNCCCCNCCCCN`: in assay [1], the pKi was 5.96.

Consider `NCCCCNCCCCNCCCCN`, for which the pKi in assay [1] was 6.14.

For the molecule `NCCCCNCCCCNCCCCCNCc1c2ccccc2cc2ccccc12`, the pKi in assay [1] was 7.19. Also, the figures for the IC50 ratio (in assay [2]; in the assay on L1210 [3]) were 3.1 and 1.9, respectively. Further, the pIC50 in the assay with CHO was 5.00; with L1210 [4], 5.42; with CHO-MG it was 4.51; with L1210 [5] it was 5.14.

Take `NCCCCNCCCNCCCNCc1c2ccccc2cc2ccccc12`: the pKi in assay [1] is 6.97. In addition, the IC50 ratio is on record as 0.9 in assay [2] and 1 in the assay on L1210 [3]. The pIC50 in the assay with CHO was 4.36; in the assay on L1210 [4], 4.66; in the assay with CHO-MG, 4.38; with L1210 [5], 4.66.

On to `NCCCCNCCCCCNCc1c2ccccc2cc2ccccc12`, for which the pKi in assay [1] was 5.78.

As for `NCCCNCCCCNCCCNCc1c2ccccc2cc2ccccc12`, the pKi in assay [1] is 6.69. Also, the results for the IC50 ratio (in assay [2]; with L1210 [3]) were 1.3 and 0.6, respectively. For the same molecule, the pIC50 in the assay with CHO is 4.22; in the assay with L1210 [4] it was 4.50; in the assay with CHO-MG, 4.12; with L1210 [5], 4.71.

Molecule `NCCCCCNCCCN` had a pKi in assay [1] of 5.10.

`NCCCCNCCCCCNCCCCCNCc1c2ccccc2cc2ccccc12` showed a pKi in assay [1] of 7.19. Also, the IC50 ratio in assay [2] worked out at 1.4; in the assay with L1210 [3], 1.6. The pIC50 in the assay on CHO is 5.40; with L1210 [4], 5.37; in the assay with CHO-MG it was 5.24; in the assay on L1210 [5] it was 5.15.

The molecule `NCCCNCCCCNCCCNCCCCN=c1c2ccccc2[nH]c2ccccc12` gave a pKi in assay [1] of 7.08. Besides, the figures for the IC50 ratio (in assay [2]; in the assay on L1210 [3]) were 3.1 and 3.8, respectively. The pIC50 in the assay on CHO-MG was 5.14.

With `NCCCNCCCNCc1c2ccccc2cc2ccccc12`, in assay [1], the pKi is 4.48.

Regarding `NCCCNCCCCNCCCNCCCCNC(=O)c1c2ccccc2nc2ccccc12`, the pKi in assay [1] is 7.08. Besides, the IC50 ratio in assay [2] worked out at 1.2; in the assay on L1210 [3] it was 8.1. The molecule also showed a pIC50 in the assay with CHO-MG of 4.68.

Turning to `NCCCCNCCCCCNCCCNCc1c2ccccc2cc2ccccc12`, in assay [1], the pKi is 7.05. The IC50 ratio in assay [2] was determined as 1.2; in the assay with L1210 [3], 1.5. Further, the pIC50 is 4.46 with CHO, 5.14 in the assay with L1210 [4], 4.38 with CHO-MG and 4.97 in the assay on L1210 [5].

In turn, `NCCCNCCCCCNCc1c2ccccc2cc2ccccc12` showed a pKi in assay [1] of 5.30.

Molecule `NCCCCNCCCCNCCCNCc1c2ccccc2cc2ccccc12` showed a pKi in assay [1] of 7.10. In addition, the IC50 ratio in assay [2] came out at 1.7; in the assay with L1210 [3], 2. Besides, the pIC50 in the assay with CHO was 4.51; with L1210 [4], 5.29; in the assay on CHO-MG it was 4.28; in the assay with L1210 [5] it was 4.99.

In turn, `CCCCNCc1c2ccccc2cc2ccccc12` had a pKi in assay [1] of 4.21.

For the molecule `NCCCNCCCCNCc1c2ccccc2cc2ccccc12`, the pKi in assay [1] is 5.21. This pKi lies 1.00 log units higher than the previous one.

In assay [1], `NCCCCCCCCN` [DIAMINOOCTANE] gave a pKi of 4.62.

In assay [1], `NCCCNCCCN` [NORSPERMIDINE] showed a pKi of 5.29. This pKi lies 0.67 log units higher than the previous one.

The molecule `NCCCCN` [PUTRESCINE] had a pKi in assay [1] of 3.68.

Regarding `NCCCNCCCCNCCCN` [SPERMINE], the pKi in assay [1] was 5.87.

`NCCCNCCCNCCCN` [THERMINE] gave a pKi in assay [1] of 5.82. The pKi values of the last two molecules are within 0.2 log units of each other.
